Source: ChEMBL document CHEMBL3351348, “Synthesis and biological evaluation of new simple indolic non peptidic HIV Protease inhibitors: the effect of different substitution patterns” (Bioorg Med Chem, 2014)
pIC50: −log10 of the molar value.

assay: Inhibition of HIV Protease using Abz-Thr-Ile-Nle-Phe(NO2)-Gln-Arg as fluorogenic substrate by fluorimetry; set-up: species or system Human immunodeficiency virus; details: not given; call rule not given here
Procedure, shortened: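 Commercial HIV-PR at 10 nm final, in pH 5.5 MES buffer (100 mM MES/NaOH, 400 mM NaCl, 1 mM EDTA, 1 mM DTT), 25 °C thermostated cuvette. Substrate at 30 μM final. Excitation 325 nm, emission 420 nm. Enzyme added after 1.5 min and inhibitor (DMSO stock) after a further 1 min, then read 10 min. IC50 from initial rates over several inhibitor concentrations, at least three independent experiments.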

IC50 | Compound
Not Active | CC(C)CN(C[C@@H](O)CNc1ccc2[nH]ccc2c1)S(=O)(=O)c1ccc([N+](=O)[O-])cc1

same assay, conditions: read-out: IC50

pIC50 | Compound
6.00 | COc1ccc(S(=O)(=O)N(CC(C)C)C[C@@H](O)COc2ccc3[nH]ccc3c2)cc1OC
3.46 | COc1ccc(S(=O)(=O)N(CC(C)C)C[C@@H](O)COc2ccc3cc[nH]c3c2)cc1OC
4.62 | CC(C)(C)NC(=O)[C@@H]1C[C@@H]2CCCC[C@@H]2CN1C[C@@H](O)COc1cccc2[nH]ccc12
4.85 | CC(C)(C)NC(=O)[C@@H]1C[C@@H]2CCCC[C@@H]2CN1C[C@@H](O)COc1ccc2[nH]ccc2c1
3.86 | CC(C)(C)NC(=O)[C@@H]1C[C@@H]2CCCC[C@@H]2CN1C[C@@H](O)COc1ccc2cc[nH]c2c1
3.46 | CC(C)CN(C[C@@H](O)COc1cccc2[nH]ccc12)S(=O)(=O)c1ccc([N+](=O)[O-])cc1
5.00 | CC(C)CN(C[C@@H](O)COc1ccc2[nH]ccc2c1)S(=O)(=O)c1ccc([N+](=O)[O-])cc1
4.92 | CC(C)CN(C[C@@H](O)COc1ccc2[nH]ccc2c1)S(=O)(=O)c1ccc(N)cc1
4.34 | CC(C)CN(C[C@@H](O)COc1ccc2cc[nH]c2c1)S(=O)(=O)c1ccc([N+](=O)[O-])cc1
3.47 | COc1ccc(S(=O)(=O)N(CC(C)C)C[C@@H](O)COc2cccc3[nH]ccc23)cc1OC
2.58 | CC(C)CN(C[C@@H](O)CNc1cccc2[nH]ccc12)S(=O)(=O)c1ccc([N+](=O)[O-])cc1
3.47 | COc1ccc(S(=O)(=O)N(CC(C)C)C[C@@H](O)CNc2cccc3[nH]ccc23)cc1OC
2.36 | COc1ccc(S(=O)(=O)N(CC(C)C)C[C@@H](O)CNc2ccc3[nH]ccc3c2)cc1OC
4.30 | CC(C)(C)NC(=O)[C@@H]1C[C@@H]2CCCC[C@@H]2CN1C[C@@H](O)COC(=O)Nc1cccc2[nH]ccc12
3.22 | CC(C)(C)NC(=O)[C@@H]1C[C@@H]2CCCC[C@@H]2CN1C[C@@H](O)COC(=O)Nc1ccc2[nH]ccc2c1
4.14 | CC(C)CN(C[C@@H](O)COC(=O)Nc1cccc2[nH]ccc12)S(=O)(=O)c1ccc([N+](=O)[O-])cc1
5.70 | CC(C)CN(C[C@@H](O)COC(=O)Nc1ccc2[nH]ccc2c1)S(=O)(=O)c1ccc([N+](=O)[O-])cc1
3.21 | COc1ccc(S(=O)(=O)N(CC(C)C)C[C@@H](O)COC(=O)Nc2cccc3[nH]ccc23)cc1OC
2.85 | COc1ccc(S(=O)(=O)N(CC(C)C)C[C@@H](O)COC(=O)Nc2ccc3[nH]ccc3c2)cc1OC
5.10 | COc1ccc(S(=O)(=O)N(CC(C)C)C[C@@H](O)COC(=O)Nc2ccc3[nH]ccc3c2)cc1
3.80 | CC(C)(C)NC(=O)[C@@H]1C[C@@H]2CCCC[C@@H]2CN1C[C@@H](O)CNc1cccc2[nH]ccc12
3.75 | CC(C)(C)NC(=O)[C@@H]1C[C@@H]2CCCC[C@@H]2CN1C[C@@H](O)CNc1ccc2[nH]ccc2c1
